Experimental findings from ChEMBL document CHEMBL4373649, “Novel antimycobacterial C-21 amide derivatives of the antibiotic fusidic acid: synthesis, pharmacological evaluation and rationalization of media-dependent activity using molecular docking studies in the binding site of human serum albumin” (Medchemcomm, 2019) are described below.

Data set [1] concerns Mycobacterium tuberculosis. The experiment in a line: Antimycobacterial activity against Mycobacterium tuberculosis H37RvMA ATCC 27294 cultured in protein-based Middlebrook 7H9 medium supplemented with glucose, albumin-dextrose-catalase and Tween 80 assessed as inhibition of bacterial growth incubated for 7 days in by alamar blue staining based assay. The class given is functional. As to conditions: H37RvMA ATCC 27294, 168 h. The gist of the method:
(§1)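 Broth microdilution MIC90 assay against H37RvMa (ATCC 27294). Culture grown to OD600 0.6–0.7, diluted 1:500. Compounds come from 10 mM DMSO stocks and are run as duplicate two-fold dilutions over 10 wells. Plates incubated at 37 °C, 5% CO2, humidified. AlamarBlue added on day 7 and incubated 24 h more, then read on day 8, visually (blue = no growth) or by fluorescence (excitation 540 nm).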
Background: Alamar Blue is a resazurin reagent that responds to reducing activity.

Data set [2] relates to Mycobacterium tuberculosis. The experiment in a line: Antimycobacterial activity against Mycobacterium tuberculosis. The class given is functional. In outline:
as §1

Data set [3] relates to Mycobacterium tuberculosis. The experiment in a line: Antimycobacterial activity against Mycobacterium tuberculosis H37RvMA ATCC 27294 cultured in non protein-based Middlebrook 7H9 medium supplemented with glucose-casitone-tyloxapol assessed as inhibition of bacterial growth incubated for 7 days in by alamar blue staining based assay. As to conditions: H37RvMA ATCC 27294, 168 h. Format: functional. The gist of the method: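 Medium is 7H9 with 0.03% Casitone, 0.4% glucose and 0.05% Tyloxapol. H37RvMa is grown to OD600 0.6–0.7 and diluted 1:500. Duplicate two-fold dilutions over 10 wells come from 10 mM DMSO stocks. Incubation at 37 °C, 5% CO2. AlamarBlue added on day 7. The MIC90 is the lowest concentration with no visible growth on day 8, or is read by fluorescence.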

Data set [4] in a line: Protein binding in human serum. Format: ADME, cell-free. As to conditions: read-out: PB.
For the next data set, the system named is CHO-K1. The experiment in a line: Cytotoxicity against CHOK1 cells assessed as reduction in cell viability incubated for 48 hrs by MTT assay. As to conditions: Cricetulus griseus, CHO-K1, 48 h. Format: cell-based. The gist of the method:
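CHO-K1 cells seeded at 10^5 cells/well 24 h before exposure, medium then replaced with fresh medium containing compound; 48 h at 37 °C, 5% CO2, MTT added at 44 h for 4 h, formazan dissolved in DMSO, OD read at 540 nm. Triplicates; DMSO stocks 2 mg/mL, poorly soluble samples as suspensions; emetine reference; IC50 from non-linear dose-response fit.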
On the technique in general: Formazan colour is commonly taken as a measure of viable cells.

In brackets after ≈: the same amount, converted by molar mass.

What is called MIC90 is an inhibitory concentration at the 90% level, which refers to growth in some studies and to a panel of isolates in others. As for `CC(=O)O[C@H]1C[C@@]2(C)[C@@H](C[C@@H](O)[C@H]3[C@@]4(C)CC[C@@H](O)[C@@H](C)[C@@H]4CC[C@@]32C)/C1=C(\CCC=C(C)C)C(=O)O` [FUSIDIC ACID], the values for the MIC90 in data set [1], in data set [2] and in data set [3] were 9.25 µM (≈ 4.78 µg/mL), 31 µM (≈ 16 µg/mL) and 0.24 µM (≈ 0.124 µg/mL), respectively. The fraction unbound in data set [4] was in the range of 0.03 to 0.05.

As usually defined, the IC50 is the concentration needed to halve the response being measured. For the compound `CC(=O)O[C@H]1C[C@@]2(C)[C@@H](C[C@@H](O)[C@H]3[C@@]4(C)CC[C@@H](O)[C@@H](C)[C@@H]4CC[C@@]32C)/C1=C(\CCC=C(C)C)C(=O)NC(C)c1ccc(Cl)c(Cl)c1` (mixture of isomers), the MIC90 in data set [1] came to 32.3 µM; in data set [3], 7.2 µM. For the same compound, the IC50 with CHO-K1 is > 50 µM.

In the case of `CC(=O)O[C@H]1C[C@@]2(C)[C@@H](C[C@@H](O)[C@H]3[C@@]4(C)CC[C@@H](O)[C@@H](C)[C@@H]4CC[C@@]32C)/C1=C(\CCC=C(C)C)C(=O)N[C@@H](C)c1ccccc1Cl`, the results for the MIC90 in data set [1] and in data set [3] were 41.5 µM (≈ 27.2 µg/mL) and 9.8 µM (≈ 6.41 µg/mL), respectively. Further, the IC50 in the data set with CHO-K1 was found to be 45.1 µM.

As for `COC(=O)[C@H](NC(=O)/C(CCC=C(C)C)=C1\[C@@H](OC(C)=O)C[C@@]2(C)[C@H]1C[C@@H](O)[C@H]1[C@@]3(C)CC[C@@H](O)[C@@H](C)[C@@H]3CC[C@@]12C)c1ccccc1`, the MIC90 was found to be 38.8 µM (≈ 25.8 µg/mL) in data set [1] and 7.1 µM (≈ 4.71 µg/mL) in data set [3]. Moreover, the concentration for half-maximal inhibition (IC50) in the data set with CHO-K1 was 42.9 µM.

For `CC(=O)O[C@H]1C[C@@]2(C)[C@@H](C[C@@H](O)[C@H]3[C@@]4(C)CC[C@@H](O)[C@@H](C)[C@@H]4CC[C@@]32C)/C1=C(\CCC=C(C)C)C(=O)NC(C)c1cccnc1` (mixture of isomers), the MIC90 in data set [1] was > 125 µM; in data set [3], 17.9 µM. The half-inhibitory concentration (IC50) in the data set on CHO-K1 was > 50 µM.

As to `CC(=O)O[C@H]1C[C@@]2(C)[C@@H](C[C@@H](O)[C@H]3[C@@]4(C)CC[C@@H](O)[C@@H](C)[C@@H]4CC[C@@]32C)/C1=C(\CCC=C(C)C)C(=O)Nc1ccc(C)cc1`, the MIC90 is 125 µM (≈ 75.7 µg/mL) in data set [1] and > 125 µM in data set [3]. Further, in the data set on CHO-K1, the IC50 is > 50 µM.

With `CC(=O)O[C@H]1C[C@@]2(C)[C@@H](C[C@@H](O)[C@H]3[C@@]4(C)CC[C@@H](O)[C@@H](C)[C@@H]4CC[C@@]32C)/C1=C(\CCC=C(C)C)C(=O)NC(C)c1ccncc1` (mixture of isomers), the MIC90 in data set [1] came out at 125 µM; in data set [3], 13 µM. For the same compound, the half-inhibitory concentration (IC50) with CHO-K1 is > 50 µM.

For the compound `CC(=O)O[C@H]1C[C@@]2(C)[C@@H](C[C@@H](O)[C@H]3[C@@]4(C)CC[C@@H](O)[C@@H](C)[C@@H]4CC[C@@]32C)/C1=C(\CCC=C(C)C)C(=O)N[C@@H](C)c1ccc(F)cc1`, the figures for the MIC90 in data set [1] and in data set [3] were > 125 µM and 7.59 µM (≈ 4.84 µg/mL), respectively. The IC50 in the data set on CHO-K1 stood at 47.4 µM.

As for `CC(=O)O[C@H]1C[C@@]2(C)[C@@H](C[C@@H](O)[C@H]3[C@@]4(C)CC[C@@H](O)[C@@H](C)[C@@H]4CC[C@@]32C)/C1=C(\CCC=C(C)C)C(=O)N[C@@H](C)c1ccccc1`, the MIC90 is > 125 µM in data set [1] and 8.9 µM (≈ 5.52 µg/mL) in data set [3]. For the same compound, the half-inhibitory concentration (IC50) with CHO-K1 amounted to 46 µM.

For `CC(=O)O[C@H]1C[C@@]2(C)[C@@H](C[C@@H](O)[C@H]3[C@@]4(C)CC[C@@H](O)[C@@H](C)[C@@H]4CC[C@@]32C)/C1=C(\CCC=C(C)C)C(=O)NCc1ccc(S(N)(=O)=O)cc1`, the MIC90 was 62.3 µM (≈ 42.7 µg/mL) in data set [1] and 2.71 µM (≈ 1.86 µg/mL) in data set [3]. Further, the IC50 in the data set on CHO-K1 was determined as 30.2 µM.

For the compound `CC(=O)O[C@H]1C[C@@]2(C)[C@@H](C[C@@H](O)[C@H]3[C@@]4(C)CC[C@@H](O)[C@@H](C)[C@@H]4CC[C@@]32C)/C1=C(\CCC=C(C)C)C(=O)N[C@H](C)c1ccccc1Cl`, the MIC90 in data set [1] was > 125 µM; in data set [3] it was 10.1 µM (≈ 6.61 µg/mL). In addition, the concentration for half-maximal inhibition (IC50) with CHO-K1 came to 18.2 µM.

For the compound `CC(=O)O[C@H]1C[C@@]2(C)[C@@H](C[C@@H](O)[C@H]3[C@@]4(C)CC[C@@H](O)[C@@H](C)[C@@H]4CC[C@@]32C)/C1=C(\CCC=C(C)C)C(=O)NC1(c2ccccc2)CC1`, the figures for the MIC90 in data set [1] and in data set [3] were > 125 µM and 13.9 µM (≈ 8.78 µg/mL), respectively. The IC50 with CHO-K1 is 36.8 µM.

In the case of `CC(=O)O[C@H]1C[C@@]2(C)[C@@H](C[C@@H](O)[C@H]3[C@@]4(C)CC[C@@H](O)[C@@H](C)[C@@H]4CC[C@@]32C)/C1=C(\CCC=C(C)C)C(=O)NC(C)c1ccc(C)cc1` (mixture of isomers), the figures for the MIC90 in data set [1] and in data set [3] were > 125 µM and 2.91 µM, respectively. The concentration for half-maximal inhibition (IC50) with CHO-K1 is 47.9 µM.

For `CC(=O)O[C@H]1C[C@@]2(C)[C@@H](C[C@@H](O)[C@H]3[C@@]4(C)CC[C@@H](O)[C@@H](C)[C@@H]4CC[C@@]32C)/C1=C(\CCC=C(C)C)C(=O)N[C@H](C)c1ccc(F)cc1`, the MIC90 in data set [1] and in data set [3] was > 125 µM in each case. Moreover, in the data set with CHO-K1, the concentration for half-maximal inhibition (IC50) came out at 8.24 µM.

On to `CC(=O)O[C@H]1C[C@@]2(C)[C@@H](C[C@@H](O)[C@H]3[C@@]4(C)CC[C@@H](O)[C@@H](C)[C@@H]4CC[C@@]32C)/C1=C(\CCC=C(C)C)C(=O)N[C@@H](C(N)=O)c1ccccc1`, for which the MIC90 in data set [1] was found to be 15.7 µM (≈ 10.2 µg/mL); in data set [3] it was 9.1 µM (≈ 5.9 µg/mL). The half-inhibitory concentration (IC50) in the data set on CHO-K1 was > 50 µM.

As to `CC(=O)O[C@H]1C[C@@]2(C)[C@@H](C[C@@H](O)[C@H]3[C@@]4(C)CC[C@@H](O)[C@@H](C)[C@@H]4CC[C@@]32C)/C1=C(\CCC=C(C)C)C(=O)NC(C)c1cnccn1` (mixture of isomers), the MIC90 turned out to be 62.5 µM in data set [1] and 17.5 µM in data set [3]. Besides, the IC50 in the data set with CHO-K1 was > 50 µM.

With `CC(=O)O[C@H]1C[C@@]2(C)[C@@H](C[C@@H](O)[C@H]3[C@@]4(C)CC[C@@H](O)[C@@H](C)[C@@H]4CC[C@@]32C)/C1=C(\CCC=C(C)C)C(=O)Nc1ccc(O)cc1`, the MIC90 in data set [1] is > 125 µM; in data set [3] it was 6.9 µM (≈ 4.19 µg/mL). In the data set on CHO-K1, the concentration for half-maximal inhibition (IC50) is 45.4 µM.

As for `CC(=O)O[C@H]1C[C@@]2(C)[C@@H](C[C@@H](O)[C@H]3[C@@]4(C)CC[C@@H](O)[C@@H](C)[C@@H]4CC[C@@]32C)/C1=C(\CCC=C(C)C)C(=O)NCc1ccc(F)cc1`, the MIC90 is 125 µM (≈ 78 µg/mL) in data set [1] and > 125 µM in data set [3]. Also, the half-maximal inhibitory concentration (IC50) in the data set with CHO-K1 was 40.2 µM.
